# This is a sample that favours compounds with a hit; in the whole collection about 5.1% have one here.
# STAT3 blocker: reduces IL-6 driven STAT3 reporter signal; U3A cells, IL-6 STAT3-luciferase reporter, luminescence; host cell line lacks STAT1; inhibition, % at 5.5 µM; 190,000 compounds, 0.89% hits; AID 862;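 active means inhibition above the mean inhibition across all screened compounds plus 3 SD, cut at about 44% in these data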;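 further: 0% = DMSO only wells and 100% = 100 µM nifuroxazide control wells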
# STAT1 inh: inhibitors of IFN-gamma induced STAT1 signaling | NIH 3T3 STAT1-luciferase reporter, luminescence | inhibition, % at 5.5 µM | 200,000 compounds, 0.35% hits | AID 920;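 active means inhibition above a set limit, the mean inhibition across all tested compounds plus 3 SD, cut at about 34% in these data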;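 further: 0% = IFN-gamma with DMSO and 100% = IFN-gamma with 300 µM nifuroxazide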
# NF-kB neuron act: NF-kB expression increase, human neuronal cells | 190,000 compounds, 1.6% hits | fold change at 12.5 µM | NF-kB reporter expression; stronger effect = higher value | AID 1239; in the data active means fold change above about 3.3
# STAT1 activator: STAT1 signaling activation; 200,000 compounds, 2.6% hits; activation (% of control), % at 5.5 µM; NIH 3T3 STAT1-luciferase reporter, IFN-gamma, luminescence; 100% = IFN-gamma alone, no compound;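 active means activation above the screen-wide mean activation plus 3 SD, cut at about 130% in these data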;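 further: raw ratio to IFN-gamma control signal so 100% means no change and 0% no light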
# APP 5'UTR act: APP 5'UTR luciferase reporter activation | 190,000 compounds, 1% hits | SH-SY5Y APP 5'UTR luciferase reporter, luminescence; zero percent = DMSO vehicle wells | activation, % at 2 µM;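 active means activation above a set limit, based on mean plus 3 SD of controls, cut at about 140% in these data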
# STAT3 activator: increases IL-6 driven STAT3 reporter signal. U3A cells, IL-6 STAT3-luciferase reporter, luminescence; 100% = signal with IL-6 EC80 alone. 190,000 compounds, 0.91% hits. activation (% of control), % at 5.6 µM;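 active means activation above the screen-wide mean of compound activation plus 3 SD, cut at about 130% in these data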;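 further: 0% = background luminescence of wells with medium and substrate only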
#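 Material: human STAT1-deficient U3A cells with stable STAT3-luciferase reporter / Probe or stimulus: IL-6 stimulus at 33 ng/mL final / Schedule: 1 h compound pre-exposure, 6 h IL-6 stimulation, 37 °C / Technique: luminescence / Read-out basis: percent of IL-6-only median luminescence / Control set: IL-6-only high control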
# * marks the source's active call; other numbers are inactive results; . = not tested or not shown.
SMILES,STAT3 blocker,STAT1 inh,NF-kB neuron act,STAT1 activator,APP 5'UTR act,STAT3 activator
O=C1c2ccccc2C(=O)N1CCCc1c[nH]c2ccccc12,15.8,-13.4,1.29,112.0,10.3,88.6
O=C(COC(=O)C1CC1)Nc1ccc(N=Nc2ccccc2)cc1,6.4,-38.2,1.2,136.0*,100.8,93.6
C/C(=N\Nc1ccc(C(F)(F)F)cn1)c1ccncc1,15.5,-35.7,1.82,134.3*,30.2,88.5
Cc1cc(CN(C)C(=O)c2cc(COc3ccc(F)cc3Cl)on2)n[nH]1,-8.9,-22.2,2.08,118.6,22.7,109.7
COc1cccc(NC(=O)C(NC2CCCC2)c2ccccc2)c1 (stereo unspecified),-0.5,2.7,1.05,97.5,1.1,103.9
Cc1ccc(NC(=O)CSC2=NN3CCCC(=O)N=C3S2)c(C)c1,.,0.6,3.32*,98.3,13.1,.
CCn1c2ccccc2c2cc(NC(=O)c3cc(OC)cc(OC)c3)ccc21,-32.7,2.8,4.05*,96.9,-94.9,128.4
O=C1CC(c2cccs2)Sc2nc3ccccc3n21 (stereo unspecified),-5.7,-31.6,3.05,129.2*,116.9,108.0
O=C(Nc1ccc2cn[nH]c2c1)c1c(Cl)cccc1Cl,20.0,5.2,0.88,95.2,12.1,80.5
COc1ccc(C(=O)/C=C/c2ccc(O)cc2)c(O)c1CC=C(C)C,3.0,0.8,5*,99.3,-0.9,95.1
COc1ccc(C(=O)COC(=O)c2ccco2)cc1,-1.8,-18.0,3,116.5,65.5,107.8
CC(=O)c1cccc(NS(=O)(=O)c2ccc(N/C=C\C(=O)c3ccc(C)cc3)cc2)c1,36.8,13.9,1,87.2,4.4,70.5
C=CCn1c(COc2ccccc2F)nnc1SCC(=O)c1c[nH]c2ccccc12,-6.9,10.2,0.61,90.8,8.4,111.3
Cc1nnc(SCc2nc3sc4c(c3c(=O)[nH]2)CCCC4)[nH]c1=O,4.0,2.0,0.8,95.2,-3.5,100.6
COc1ccc(NC(=O)CSc2nnc(NC(=O)c3ccccc3C(=O)O)s2)cc1,8.2,-3.8,1.62,101.8,19.3,95.0
CC1(C)CC(=O)C2=C(C1)N(c1ccc(F)cc1)C(=O)C2(NC(=O)c1ccccc1)C(F)(F)F (stereo unspecified),-1.8,-1.8,1.07,104.0,3.4,99.5
O=C(N/N=C/c1ccccn1)c1cc([N+](=O)[O-])cc([N+](=O)[O-])c1,5.9,-32.6,0.8,129.1*,-5.2,96.3
COC(=O)CCc1sc(Nc2ccccc2)nc1-c1ccc(OC)cc1,-12.6,-41.9,0.96,138.3*,44.3,109.3
Clc1ccc(/C=N/NC2=Nc3cccc4cccc2c34)cc1,-18.7,-39.2,1.43,135.4*,70.0,119.3
Cc1ccccc1/C=N\NC(=O)c1ccccc1-n1cccc1,-2.2,1.3,1.09,98.2,-37.8,103.8
Cc1ccc(NC(=O)C2=C(c3ccccc3)S(=O)(=O)CCS2(=O)=O)cc1,26.8,22.3,0.47,79.0,-93.3,81.2
Cc1nn(-c2ccc(Cl)cc2)c(=O)c2ccccc12,-30.9,-32.7,2.73,127.6,61.9,133.6*
COc1cc(OC)cc(-n2nnnc2SCC(=O)Nc2nc3c(s2)CCCC3)c1,0.0,-0.5,1.16,100.5,-4.2,101.3
Cc1[nH]c2ccccc2c1N=Nc1ccccc1C(=O)O,-41.8,8.0,0.92,92.8,4.5,135.3*
CC(/C=N/NC(=O)c1cccs1)=C\c1ccccc1,32.0,-38.1,8.51*,134.2*,188.4*,74.7
SMILES,STAT3 blocker,STAT1 inh,NF-kB neuron act,STAT1 activator,APP 5'UTR act,STAT3 activator
CSc1ccc(CN(C)C(C)C(=O)NCc2ccccc2)cc1 (stereo unspecified),3.1,1.0,0.95,97.2,-5.0,105.2
NC(=O)NCCC1=CCCCC1,2.6,1.9,1.03,98.2,-16.9,98.1
Cc1ccc2nc(SCC(=O)c3cc(C)n(C)c3C)[nH]c2c1,23.4,-1.4,3.42*,101.3,5.0,84.3
Clc1nc(-c2ccccn2)nc2scc(-c3ccccc3)c12,25.6,-29.9,3.31*,126.6,113.2,77.5
FC(F)(F)c1cc(-c2ccccc2)nc(N2CCCCCC2)n1,1.2,3.4,0.94,96.9,4.9,101.3
N/C(=N\OC(=O)c1ccc(Br)o1)c1ccccn1,9.3,-24.1,3.68*,119.0,149.2*,96.2
CCOC(=O)c1sc(NC(=O)C(C)(C)C)cc1C,6.7,-34.5,2.58,131.3*,73.6,101.6
COc1cc(/C=N/NC(=O)Cn2nnc3ccccc32)ccc1O,1.5,-8.6,1.05,108.4,13.4,106.2
COc1cccc(/C=N/N2CCN(c3ccccc3OC)CC2)c1,21.9,-35.4,1.94,135.1*,32.0,87.7
Cn1nc(C(=O)OCc2ccc(F)cc2)c2ccccc2c1=O,34.8,18.8,1.47,82.2,2.1,75.5
CCn1cc(C(=O)OCC(=O)c2cc(C)n(-c3ccccc3F)c2C)c(=O)c2ccc(C)nc21,-2.0,-0.3,1.02,100.3,1.2,101.7
Cc1cc(NCCN2CCOCC2)n2ncc(-c3ccc(Cl)cc3)c2n1,-8.7,-5.2,.,104.8,-2.2,107.2
Cc1ccc(OCC(=O)Nc2cccc(-c3nnc(-c4ccccc4)o3)c2)cc1,19.8,-44.2,2.27,143.1*,96.8,88.5
Cc1cc(C(=O)CSc2nc3ccccc3[nH]2)c(C)n1C,24.3,-45.3,4*,141.8*,148.9*,83.1
Cc1nonc1-c1csc(N)n1,-1.1,-9.5,1.07,109.5,-4.1,102.9
COc1cccc(C(=O)Nc2ccccc2N2CCCC2)c1,14.4,1.0,1.15,95.3,-12.5,90.4
O=C(CC(SCc1ccco1)c1ccc(O)cc1)c1cccs1 (stereo unspecified),-24.7,-19.4,5.36*,117.8,71.5,126.8
COC(=O)c1ccc(NC(=O)Cn2nnc3ccccc32)cc1,2.2,-36.8,2.5,133.6*,63.4,103.3
CC(=O)Nc1ccc(/C=C/c2ccc3c([N+](=O)[O-])cccc3n2)cc1,6.8,-42.3,1.09,135.8*,64.7,96.0
CCc1ccc(NC(=S)NC(=O)CC(C)C)cc1,-12.8,-32.3,2.19,128.9*,60.9,113.2
O=C(Nc1cccc(Cl)c1N1CCCC1)c1cccc(-c2cc3ccccc3oc2=O)c1,-3.3,-15.8,1.63,114.5,25.3,107.3
CCCCn1c(N)c(N(CCC(C)C)C(=O)COC(=O)c2ccco2)c(=O)[nH]c1=O,3.8,3.1,1.03,98.4,3.2,100.5
CNc1oc(-c2ccc(Cl)cc2)nc1C#N,11.4,-35.3,2.32,132.3*,33.6,92.2
CCc1ccc(N/C(SCc2ccccc2C)=C(/C#N)C(=O)NCc2ccco2)cc1,-3.2,1.9,1.06,98.3,-19.0,107.2
O=C(COC(=O)CNS(=O)(=O)c1ccc(F)c(F)c1F)Nc1ccc(OC(F)F)cc1,-0.5,19.3,1,82.8,-7.9,100.4
Cc1cccc(C)c1OCC(=O)Nc1cccc(-c2nnc(-c3ccccc3)o2)c1,15.0,-7.0,0.6,106.4,3.9,90.4
O=S(=O)(N/N=C\c1ccc(-c2ccccc2Cl)o1)c1ccccc1,10.6,1.6,1,97.0,-1.9,92.9
